According to ChEMBL document CHEMBL1139007 (J Med Chem, 2006):
One block for each molecule: values may come before it.

How the values were obtained:
[1] = target: T1, C-C chemokine receptor type 5 (Homo sapiens, UniProt P51681); assay: Inhibition of replication of R5 HIV1 Ba-L in MOLT4/CCR5 cells; assay type: functional, cell-based; details: Human immunodeficiency virus 1, MOLT-4
Target sequence in this assay (P51681 whole entry, looked up): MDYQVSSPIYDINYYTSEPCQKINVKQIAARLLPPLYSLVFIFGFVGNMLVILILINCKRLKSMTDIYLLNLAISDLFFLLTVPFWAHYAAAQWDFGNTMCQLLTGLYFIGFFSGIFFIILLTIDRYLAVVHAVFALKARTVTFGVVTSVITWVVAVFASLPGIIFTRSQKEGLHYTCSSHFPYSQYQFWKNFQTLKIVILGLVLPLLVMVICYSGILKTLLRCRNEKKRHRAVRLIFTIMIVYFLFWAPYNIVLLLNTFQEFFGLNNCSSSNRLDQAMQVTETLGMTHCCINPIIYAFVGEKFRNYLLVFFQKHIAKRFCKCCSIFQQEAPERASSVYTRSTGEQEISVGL

[2] = target: T1, C-C chemokine receptor type 5; assay: Displacement of [125I]RANTES from CCR5 expressed in CHO cells; assay type: cell-based
Target sequence in this assay (P51681 whole entry): as the sequence (P51681 whole entry, looked up) above

[3] = Tmax in Sprague-Dawley rat plasma at 3 mg/kg, po; assay type: ADME, organism-based; parameters: dose 3 mg/kg, route oral
[4] = AUC (0-24h) in cynomolgus monkey at 1 mg/kg, iv; assay type: ADME, organism-based, Macaca fascicularis; parameters: time < 24 hr, dose 1 mg/kg, route intravenous; details: plasma
Summary of the method: (§1)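 Blood was drawn at set times (rat tail vein, dog cephalic vein, monkey femoral vein) and spun to plasma. Plasma was run on C8 HPLC, 1-min fractions counted by liquid scintillation.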

[5] = AUC (0-24h) in Sprague-Dawley rat at 1 mg/kg, iv; assay type: ADME, organism-based; parameters: time < 24 hr, dose 1 mg/kg, route intravenous; details: plasma; summary of the method: as §1
[6] = Bioavailability in Beagle dog at 3 mg/kg, po; assay type: ADME, organism-based, Canis lupus familiaris; details: in vivo
[7] = system: Human immunodeficiency virus 1; assay: Inhibition of replication of R5 HIV1 KK in PMBC; assay type: functional, organism-based; details: Human immunodeficiency virus 1, KK
Summary of the method: (§2)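 PHA-stimulated PBMCs infected with clinical isolate (11-55 ng p24 per 4 × 10⁶ cells) for 4 h, washed to remove unadsorbed virus, then seeded at 2 × 10⁵ cells/well with a range of compound concentrations. On day 4 cells were split 1:2 into medium with the same compound level. IC50/IC90 for inhibition of replication; triplicate, repeated 3 or 4 times with PBMCs from different donors; means reported.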

[8] = Plasma concentration in cynomolgus monkey after 5 min at 1 mg/kg, iv; assay type: ADME, organism-based, Macaca fascicularis; parameters: dose 1 mg/kg, route intravenous; summary of the method: as §1
[9] = Tmax in Beagle dog plasma at 3 mg/kg, po; assay type: ADME, organism-based, Canis lupus familiaris; parameters: dose 3 mg/kg, route oral
[10] = Cmax in Beagle dog plasma at 3 mg/kg, po; assay type: ADME, organism-based, Canis lupus familiaris; parameters: dose 3 mg/kg, route oral
[11] = AUC (0-24h) in Beagle dog at 1 mg/kg, iv; assay type: ADME, organism-based, Canis lupus familiaris; parameters: time < 24 hr, dose 1 mg/kg, route intravenous; details: plasma; summary of the method: as §1
[12] = system: Human immunodeficiency virus 1; assay: Inhibition of replication of R5 HIV1 HNK in PMBC; assay type: functional, organism-based; details: Human immunodeficiency virus 1, HNK; summary of the method: as §2
[13] = Tmax in cynomolgus monkey plasma at 3 mg/kg, po; assay type: ADME, organism-based, Macaca fascicularis; parameters: dose 3 mg/kg, route oral
[14] = target: T2, C-C chemokine receptor type 1 (Homo sapiens, UniProt P32246); assay: Displacement of [125I]RANTES from CCR1 expressed in CHO cells; assay type: cell-based
T2 sequence (P32246 whole entry): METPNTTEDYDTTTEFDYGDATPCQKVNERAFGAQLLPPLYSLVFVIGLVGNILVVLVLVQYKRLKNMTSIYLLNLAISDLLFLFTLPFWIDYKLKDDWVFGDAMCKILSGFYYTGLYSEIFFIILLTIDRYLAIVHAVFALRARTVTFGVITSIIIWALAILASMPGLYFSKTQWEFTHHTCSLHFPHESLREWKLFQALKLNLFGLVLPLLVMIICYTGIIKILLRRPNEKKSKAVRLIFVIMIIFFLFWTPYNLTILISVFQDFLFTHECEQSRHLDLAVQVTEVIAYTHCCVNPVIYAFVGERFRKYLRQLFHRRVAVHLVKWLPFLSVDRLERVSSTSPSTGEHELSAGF
Summary of the method: (§3)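 CHO cells stably expressing the named chemokine receptor were incubated with the [125I]-labelled ligand (RANTES for CCR5 and CCR1, eotaxin for CCR3, TARC for CCR4) and varying compound concentrations. IC50 for inhibition of ligand binding is the mean of triplicate measurements.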

[15] = Plasma concentration in Beagle dog after 5 min at 1 mg/kg, iv; assay type: ADME, organism-based, Canis lupus familiaris; parameters: dose 1 mg/kg, route intravenous; summary of the method: as §1
[16] = Bioavailability in cynomolgus monkey at 3 mg/kg, po; assay type: ADME, organism-based, Macaca fascicularis; details: in vivo
[17] = AUC (0-24h) in Beagle dog at 3 mg/kg, po; assay type: ADME, organism-based, Canis lupus familiaris; parameters: time < 24 hr, dose 3 mg/kg, route oral; details: plasma
[18] = system: Human immunodeficiency virus 1; assay: Inhibition of replication of R5 HIV1 HTN in PMBC; assay type: functional, organism-based; details: Human immunodeficiency virus 1, HTN; summary of the method: as §2
[19] = AUC (0-24h) in cynomolgus monkey at 3 mg/kg, po; assay type: ADME, organism-based, Macaca fascicularis; parameters: time < 24 hr, dose 3 mg/kg, route oral; details: plasma
[20] = AUC (0-24h) in Sprague-Dawley rat at 3 mg/kg, po; assay type: ADME, organism-based; parameters: time < 24 hr, dose 3 mg/kg, route oral; details: plasma
[21] = system: Human immunodeficiency virus 1; assay: Inhibition of replication of R5 HIV1 HHA in PMBC; assay type: functional, organism-based; details: Human immunodeficiency virus 1, HHA; summary of the method: as §2
[22] = target: T3, C-C chemokine receptor type 7 (Homo sapiens, UniProt P32248); assay: Displacement of [125I]MIP-3beta from CCR7 expressed in CHO cells; assay type: cell-based
T3 sequence (P32248 whole entry): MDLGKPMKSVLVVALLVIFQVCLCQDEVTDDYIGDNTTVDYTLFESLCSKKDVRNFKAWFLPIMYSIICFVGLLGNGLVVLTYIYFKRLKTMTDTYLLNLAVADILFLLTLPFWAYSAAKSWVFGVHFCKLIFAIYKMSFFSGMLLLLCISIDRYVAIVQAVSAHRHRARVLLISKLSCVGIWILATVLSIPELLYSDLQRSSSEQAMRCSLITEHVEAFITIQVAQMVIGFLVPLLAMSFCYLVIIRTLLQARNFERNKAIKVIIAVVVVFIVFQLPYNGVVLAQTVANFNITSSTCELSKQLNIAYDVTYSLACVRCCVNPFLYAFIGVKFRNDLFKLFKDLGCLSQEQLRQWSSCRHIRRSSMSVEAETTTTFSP
Summary of the method: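 CHO cells stably expressing CCR7, run in the same way as the CCR5 binding assay. Binding of [¹²⁵I]-MIP-3β was measured across a range of test compound concentrations. IC50 is the concentration that inhibits ligand binding by 50%, reported as the mean of triplicate measurements.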

[23] = Half life in cynomolgus monkey plasma at 1 mg/kg, iv; assay type: ADME, organism-based, Macaca fascicularis; parameters: dose 1 mg/kg, route intravenous; summary of the method: as §1
[24] = target: T4, C-C chemokine receptor type 3 (Homo sapiens, UniProt P51677); assay: Displacement of [125I]eotaxin from CCR3 expressed in CHO cells; assay type: cell-based; summary of the method: as §3
T4 sequence (P51677 whole entry): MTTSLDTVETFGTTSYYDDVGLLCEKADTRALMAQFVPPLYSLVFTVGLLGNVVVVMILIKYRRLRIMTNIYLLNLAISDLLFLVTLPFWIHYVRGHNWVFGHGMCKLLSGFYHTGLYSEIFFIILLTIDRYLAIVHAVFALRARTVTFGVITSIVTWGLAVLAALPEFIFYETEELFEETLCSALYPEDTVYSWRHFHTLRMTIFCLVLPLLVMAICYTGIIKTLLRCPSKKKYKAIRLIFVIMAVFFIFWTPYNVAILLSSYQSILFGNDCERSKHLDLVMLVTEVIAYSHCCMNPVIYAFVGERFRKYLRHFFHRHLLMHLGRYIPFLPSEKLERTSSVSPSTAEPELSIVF

[25] = Cmax in Sprague-Dawley rat plasma at 3 mg/kg, po; assay type: ADME, organism-based; parameters: dose 3 mg/kg, route oral
[26] = system: Human immunodeficiency virus 1; assay: Inhibition of replication of R5 HIV1 HKW in PMBC; assay type: functional, organism-based; details: Human immunodeficiency virus 1, HKW; summary of the method: as §2
[27] = Plasma concentration in Sprague-Dawley rat after 5 min at 1 mg/kg, iv; assay type: ADME, organism-based; parameters: dose 1 mg/kg, route intravenous; summary of the method: as §1
[28] = target: T5, C-C chemokine receptor type 4 (Homo sapiens, UniProt P51679); assay: Displacement of [125I]TARC from CCR4 expressed in CHO cells; assay type: cell-based; summary of the method: as §3
T5 sequence (P51679 whole entry): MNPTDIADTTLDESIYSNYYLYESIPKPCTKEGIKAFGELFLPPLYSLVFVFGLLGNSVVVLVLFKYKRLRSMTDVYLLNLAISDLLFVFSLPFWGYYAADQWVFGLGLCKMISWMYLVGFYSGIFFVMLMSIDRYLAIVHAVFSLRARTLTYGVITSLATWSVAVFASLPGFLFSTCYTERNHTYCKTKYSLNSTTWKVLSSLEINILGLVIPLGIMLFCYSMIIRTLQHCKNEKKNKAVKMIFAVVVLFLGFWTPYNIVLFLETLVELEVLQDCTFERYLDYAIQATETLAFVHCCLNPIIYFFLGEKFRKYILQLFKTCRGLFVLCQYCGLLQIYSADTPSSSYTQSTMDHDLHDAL

[29] = Half life in Sprague-Dawley rat plasma at 1 mg/kg, iv; assay type: ADME, organism-based; parameters: dose 1 mg/kg, route intravenous; summary of the method: as §1
[30] = Half life in Beagle dog plasma at 1 mg/kg, iv; assay type: ADME, organism-based, Canis lupus familiaris; parameters: dose 1 mg/kg, route intravenous; summary of the method: as §1
[31] = Cmax in cynomolgus monkey plasma at 3 mg/kg, po; assay type: ADME, organism-based, Macaca fascicularis; parameters: dose 3 mg/kg, route oral
[32] = system: Human immunodeficiency virus 1; assay: Inhibition of replication of R5 HIV1 CTV in PMBC; assay type: functional, organism-based; details: Human immunodeficiency virus 1, CTV; summary of the method: as §2
[33] = Bioavailability in Sprague-Dawley rat at 3 mg/kg, po; assay type: ADME, organism-based; details: in vivo
[34] = target: T1, C-C chemokine receptor type 5; details: Human immunodeficiency virus 1; Ba-L; MOLT-4; 5 nM
Target sequence in this assay (P51681 whole entry, looked up): as the sequence (P51681 whole entry, looked up) above

IC90 [1]: 860 nM
IC50 [2]: 1.9 nM
SMILES: CCCCOCCOc1ccc(-c2ccc3c(c2)C=C(C(=O)Nc2ccc([S+]([O-])Cc4cncn4CCC)cc2)CCN3CC(C)C)cc1 (configuration not stated)

IC50 [2]: 67 nM
SMILES: CCCCOCCOc1ccc(-c2ccc3c(c2)/C=C(/C(=O)Nc2ccc([S@@+]([O-])Cc4cncn4CCC)cc2)CCCCCN3CC(C)C)cc1

IC90 [1]: 19 nM
IC50 [2]: 6.8 nM
SMILES: CCCCOCCOc1ccc(-c2ccc3c(c2)/C=C(/C(=O)Nc2ccc([S@@+]([O-])Cc4cncn4CCC)cc2)CCCCN3CC(C)C)cc1

Further lines, the molecule ahead of its results:

SMILES: CCCCOCCOc1ccc(-c2ccc3c(c2)/C=C(/C(=O)Nc2ccc([S@@+]([O-])Cc4cncn4CCC)cc2)CCCN3Cc2cnn(C)c2)cc1
IC90 [1]: 11 nM
IC50 [2]: 1.7 nM

SMILES: CCCCOCCOc1ccc(-c2ccc3c(c2)/C=C(/C(=O)Nc2ccc([S@@+]([O-])Cc4nncn4CCC)cc2)CCCN3CC(C)C)cc1
IC90 [1]: 10 nM
IC50 [2]: 2.4 nM

SMILES: CCCCOCCOc1ccc(-c2ccc3c(c2)/C=C(/C(=O)Nc2ccc([S@@+]([O-])Cc4cncn4CCC)cc2)CCCN3CC(C)C)cc1.CS(=O)(=O)O [CENICRIVIROC MESYLATE]
Tmax [3]: 1.3 h
AUC(0-t) at 24 h [4]: 1450 ng·h/mL
AUC(0-t) at 24 h [5]: 7610 ng·h/mL
bioavailability [6]: 88.5%
IC50 [7]: 0.043 nM
IC90 [7]: 0.19 nM
concentration at 5 min [8]: 3110 ng/mL
Tmax [9]: 2.7 h
Cmax [10]: 570 ng/mL
AUC(0-t) at 24 h [11]: 2310 ng·h/mL
IC90 [1]: 0.81 nM
IC50 [12]: 0.087 nM
IC90 [12]: 0.36 nM
Tmax [13]: 2 h
IC50 [14]: > 10000 nM
concentration at 5 min [15]: 2320 ng/mL
bioavailability [16]: 15.6%
AUC(0-t) at 24 h [17]: 6010 ng·h/mL
IC50 [18]: 0.089 nM
IC90 [18]: 0.32 nM
AUC(0-t) at 24 h [19]: 670 ng·h/mL
AUC(0-t) at 24 h [20]: 2320 ng·h/mL
IC50 [21]: 0.024 nM
IC90 [21]: 0.13 nM
IC50 [22]: > 10000 nM
half-life [23]: 6.09 h
IC50 [24]: 2400 nM
Cmax [25]: 485 ng/mL
IC50 [26]: 0.049 nM
IC90 [26]: 0.16 nM
concentration at 5 min [27]: 8020 ng/mL
IC50 [28]: 1100 nM
half-life [29]: 4.85 h
half-life [30]: 5.04 h
Cmax [31]: 116 ng/mL
IC50 [32]: 0.07 nM
IC90 [32]: 0.31 nM
bioavailability [33]: 10.2%

SMILES: CCCCOCCOc1ccc(-c2ccc3c(c2)/C=C(/C(=O)Nc2ccc([S@@+]([O-])Cc4cncn4CCC)cc2)CCCN3CCC)cc1
inhibition [34]: 72%
IC50 [2]: 1.7 nM

SMILES: CCCCOCCOc1ccc(-c2ccc3c(c2)/C=C(/C(=O)Nc2ccc([S@@+]([O-])Cc4cncn4CCC)cc2)CCCCCN3CCC)cc1
IC50 [2]: 25 nM

SMILES: CCCCOCCOc1ccc(-c2ccc3c(c2)/C=C(/C(=O)Nc2ccc([S@@+]([O-])Cc4cncn4CCC)cc2)CCCCN3CCC)cc1
IC50 [2]: 4.7 nM

SMILES: CCCCOCCOc1ccc(-c2ccc3c(c2)/C=C(/C(=O)Nc2ccc([S@@+]([O-])Cc4nncn4CCC)cc2)CCCN3CCC)cc1
IC50 [2]: 2.2 nM
